Screens: PubChem BioAssay, Johns Hopkins Ion Channel Center
Rows were chosen to be rich in hits. Some 3.5% of all compounds tested hit in one or more screens of this group.
MrgX1 agonist – agonists of human MrgX1 receptor, primary screen, HEK293 cells, Fluo-4 calcium flux. B-score at 10 µM. Fluo-4 calcium fluorescence, agonist mode; stronger effect = higher value. 310,000 tested, 0.44% active. Mas-related G-protein coupled receptor member X1 (Homo sapiens), Q96LB2;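 active = calcium response B-score plate-corrected fluorescence ratio at least 3 library SD, with starting fluorescence B-score inside 5 SD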
Target sequence (Q96LB2 whole entry, looked up): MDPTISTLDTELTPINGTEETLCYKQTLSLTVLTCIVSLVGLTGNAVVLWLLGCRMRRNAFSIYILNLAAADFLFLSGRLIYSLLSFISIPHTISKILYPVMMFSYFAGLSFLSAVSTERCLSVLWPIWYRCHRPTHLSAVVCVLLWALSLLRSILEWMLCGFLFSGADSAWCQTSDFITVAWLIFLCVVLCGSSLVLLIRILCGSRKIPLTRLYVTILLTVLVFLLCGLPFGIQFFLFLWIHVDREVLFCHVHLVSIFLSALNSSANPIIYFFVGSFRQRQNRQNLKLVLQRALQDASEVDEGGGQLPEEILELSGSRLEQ
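Material: MrgX1-expressing HEK293 cells; input: 15,000 cells per well; doses: test compound given as first of three sequential additions; schedule: overnight plating before 1 h dye loading; technique: Fluo-4 NW calcium-flux fluorescence, kinetic read; evaluation: baseline-normalised fluorescence change ratio, B-scored; control set: plate-wise positive and negative controls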
RGS4 inh – RGS4 inhibitors, primary screen, cell-based, HEK293 M3R inducible RGS4, calcium flux. B-score at 10 µM. Regulator of G-protein signaling 4 (Homo sapiens), P49798. Fluo-4 calcium flux; stronger effect = higher value; triggered by carbachol at its EC20. AID 463165, 2010. 310,000 tested, 0.45% active;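 active = B-score, a plate-corrected calcium signal, over three deviations above library mean, with baseline fluorescence within five deviations of library mean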;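 also: RGS4 expression induced by doxycycline in cells with stable M3 receptor; B-score is computed from the integrated fluorescence ratio over baseline after carbachol; higher B-score means a larger calcium signal and so more RGS4 inhibition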
Target sequence (P49798 whole entry, looked up): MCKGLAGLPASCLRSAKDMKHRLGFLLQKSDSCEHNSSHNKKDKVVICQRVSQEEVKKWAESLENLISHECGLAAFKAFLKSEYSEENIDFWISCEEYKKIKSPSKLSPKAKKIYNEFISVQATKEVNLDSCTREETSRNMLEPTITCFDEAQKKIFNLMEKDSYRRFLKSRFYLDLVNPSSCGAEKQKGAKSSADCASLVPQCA
RGS4 pot – RGS4 potentiators or activators, primary screen, cell-based, HEK293 M3R inducible RGS4, calcium flux. carbachol calcium flux Fluo4; stronger effect = lower value. B-score at 10 µM. 310,000 tested, 0.92% active. AID 463111, 2010;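 active = B-score of the integrated calcium signal more than 4 SD below the library mean, with starting fluorescence not abnormally high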;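 also: negative B-score means reduced calcium response which marks RGS4 activation or potentiation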
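test system = M3R-expressing HEK293 line, RGS4 induced by doxycycline | probe or stimulus = carbachol at ECmax as muscarinic agonist stimulus | timing = dye loading 30 min 37 °C, buffer rest 30 min RT | signal = calcium dye Fluo4 fluorescence | evaluation = B score from integrated fluorescence ratio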
MrgX1 antagonist – antagonists of human MrgX1 receptor, primary screen, HEK293 cells, Fluo-4 calcium flux; Mas-related G-protein coupled receptor member X1 (Homo sapiens), Q96LB2; BAM8-22 antagonism; stronger effect = lower value; B-score at 10 µM; 310,000 tested, 1.3% active; AID 588676, 2011;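 active = calcium-response B-score plate-corrected more than 3 library SD below zero, starting fluorescence within 5 deviations, no agonist response on first addition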;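 also: peak minus trough fluorescence over baseline after final BAM8-22 challenge near maximal dose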
MrgX1 PAM – positive allosteric modulators of MrgX1, primary screen, HEK293 cells, Fluo-4 calcium flux; Mas-related G-protein coupled receptor member X1 (Homo sapiens), Q96LB2; B-score at 10 µM; FDSS; stronger effect = higher value; AID 588675, 2011; 310,000 tested, 0.63% active;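 active = plate-corrected calcium response at least 3 library SD above typical, normal starting fluorescence, not activating the receptor alone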;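 also: compound read alongside a low EC10 to EC30 dose of BAM8-22 agonist; peak minus trough fluorescence over baseline measured at the second addition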
Starred values were filed as active, the others as inactive; i = inactive; . = no result shown.

SMILES	MrgX1 agonist	RGS4 inh	RGS4 pot	MrgX1 antagonist	MrgX1 PAM
Cc1cccc2sc(NNC(=O)c3cc(=O)c4ccccc4o3)nc12	i	i	i	i	i
Cc1ccc(S(=O)(=O)N2[C@@H](c3cccc(Cl)c3)C(C(=O)O)=CC[C@H]2c2ccc3c(c2)OCO3)cc1	i	.	.	i	7*
Cc1cccn2c(=O)c3cc(C(=O)NCCC4=CCCCC4)n(C)c3nc12	i	i	i	i	i
CCOC(=O)CSc1nc2sc3c(c2c(=O)n1C1CCCCC1)CCN(C)C3	i	i	-10.5*	i	i
Cc1cc(N/N=C/c2c(O)ccc3ccccc23)nc(-c2ccccc2O)n1	i	i	-7.96*	i	i
Cc1ccccc1Cn1ccc(NC(=O)c2cnn3c(C(F)(F)F)cc(-c4ccco4)nc23)n1	i	i	-7.53*	i	i
COc1cccc(NC(=O)Cn2c(=O)oc3cc(S(=O)(=O)N4CCCC4)ccc32)c1	i	i	i	i	i
O=C1C=C(NCc2ccco2)CC(c2ccc(Cl)cc2)C1 (configuration not stated)	i	i	i	i	i
C=CCOc1ccccc1CNCCCN1CCOCC1	i	i	i	-7.27*	i
COc1ccc(CNC(=O)Cn2cc([N+](=O)[O-])nc2C)cc1	i	i	i	i	i
CC1=Nc2ccccc2/C1=C/c1sc(=O)n(CC(=O)N2CCCC2)c1O	i	i	i	i	i
O=C(Cn1cnc2ccccc2c1=O)NCc1ccc2c(c1)OCO2	i	.	.	i	i
N#C/C(C(N)=O)=C1/CCc2ccccc2N1	i	i	i	-4.95*	i
Cc1ccccc1C(=O)Nn1cnnc1	i	i	i	i	i
Cc1cccc(CN2C(=O)/C(=C\c3ccc(C(=O)NCCN4CCOCC4)cc3)Sc3ccccc32)c1	i	i	-7.32*	i	i
COc1ccc(CCNC(=O)CCc2ccc(S(=O)(=O)NC(C)C)cc2)cc1	i	i	i	-5.73*	i
Cc1cccc(NC(=S)N=Nc2c(O)n(CN3CCOCC3)c3ccccc23)c1C	i	i	i	i	i
Cc1nnc(SC(=O)N2c3ccccc3Sc3ccccc32)s1	i	i	-7.01*	i	i
CC(C)C(=O)Nc1ccc(Sc2ccc(F)cc2)cc1	i	i	i	i	i
CCNC(=S)Nc1cccc(S(=O)(=O)NC2=NCCC2)c1	i	i	i	i	i
O=C(COC(=O)/C=C/c1ccccc1[N+](=O)[O-])NCC(F)(F)F	i	i	i	-4.86*	i
C=C(C)CSc1nc2sc3c(c2c(=O)n1-c1ccc(C)cc1)CCN(C)C3	.	i	-10.4*	.	.
O=C(COC(=O)c1ccccc1NS(=O)(=O)c1cc([N+](=O)[O-])ccc1Cl)c1ccccc1	31.9*	i	i	i	i
CCOc1cc(/C=C2/NC(=O)N(CC(=O)Nc3cccc(C)c3)C2=O)ccc1O	i	i	i	i	i
CCCCCCC/C(C)=N/NC(=O)CC(=O)NCCc1ccccc1	i	i	i	i	i
SMILES	MrgX1 agonist	RGS4 inh	RGS4 pot	MrgX1 antagonist	MrgX1 PAM
Cc1cccc2sc(NC(=O)C3CCN(S(=O)(=O)c4cc([N+](=O)[O-])ccc4Cl)CC3)nc12	i	i	i	-6.8*	i
COc1ccc(N2CC(C)Cn3c2nc2c3c(=O)n(Cc3ccc(C)cc3)c(=O)n2C)c(OC)c1 (configuration not stated)	i	i	i	i	i
CS(=O)(=O)c1nc(-c2cccs2)cc(C(F)(F)F)n1	36.3*	i	i	i	i
FCCCOc1ccc(/C=N/OCc2ccc(Cl)cc2Cl)cc1	i	i	i	-5.5*	i
COC(=O)C1CN(C(=O)C(C)Oc2ccc(F)cc2)c2ccccc2O1 (configuration not stated)	i	i	i	i	i
COc1cccc(CNc2ncnc3cc(OC)c(OC)cc23)c1	i	i	i	i	i
Cc1cccc2cc3cccc(C)c3nc12	i	i	i	i	i
O=C(OCC(=O)N(CCc1ccccc1)Cc1ccccc1)c1ccccc1O	i	i	i	i	i
CC(c1ccccc1)C1CC(=O)N(Cc2ccco2)C1=O (configuration not stated)	i	i	i	i	i
COc1ccccc1NC(=O)CCCC(=O)OCC(F)(F)C(F)F	i	i	i	-6.18*	i
COc1cc2c(cc1OC)CN(c1nc(-c3cccnc3)nc3ccccc13)CC2	i	i	-7.47*	i	i
O=C(/C=C/c1cn(CC(O)CN2CCCCC2)c2ccccc12)c1cccs1 (configuration not stated)	i	i	i	i	i
O=C(/C=C/c1ccc(N2CCC(c3ccccc3)=N2)cc1)c1ccccc1	i	i	-7.94*	i	i
Cc1nn(-c2ccccc2)c(Cl)c1/C=C1/C(=N)N2N=C(C(C)C)SC2=NC1=O	i	i	i	i	9.63*
O=C(c1cccc(C(=O)N(c2ccccn2)C2CCCCC2)c1)N(c1ccccn1)C1CCCCC1	i	i	i	-6.78*	i
O=CN/N=C/c1c(O)ccc2ccccc12	i	i	i	-5*	i
Cc1cc(C)nc(OC(=O)c2ccc(Cl)cc2Cl)n1	i	i	-7.31*	i	i
